How the values were obtained:
Format in all cases: functional
[1] = system: NCI-H322M; assay: Growth inhibition of human NCI-H322M cells at 10 uM after 48 hrs by sulforhodamine B assay; details: read-out: GI
How it was run: (§1)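 Run at NCI on the 60-line panel. Cells grown in RPMI 1640 with 5% FBS and 2 mM L-glutamine, plated at 5000–40,000 cells/well by doubling time, and held 24 h at 37 °C before dosing. Drug (DMSO stock) given at a single final 10 µM in triplicate wells for 48 h. Adherent cells fixed with cold TCA (10% final), suspension cells with 16% TCA. SRB stain read at 515 nm. Percent growth from Tz, C and Ti.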

[2] = system: KM12; assay: Growth inhibition of human KM12 cells at 10 uM after 48 hrs by sulforhodamine B assay; details: KM12, 48 h, read-out: GI; how it was run: as §1
[3] = Growth inhibition of human UO31 cells at 10 uM after 48 hrs by sulforhodamine B assay; details: UO-31, 48 h, read-out: GI
How it was run: (§2)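 NCI-60 panel, adherent cells grown in RPMI 1640 with 5% FBS and 2 mM L-glutamine, plated at 5000–40,000 cells/well and preincubated 24 h at 37 °C, 5% CO2. 10 µM final compound from DMSO stock, triplicate wells, 48 h. Fixed with cold TCA (10% final, 60 min, 4 °C) and stained with 0.4% SRB. Absorbance read at 515 nm; growth calculated against time-zero and control wells.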

[4] = system: NCI-H522; assay: Growth inhibition of human NCI-H522 cells at 10 uM after 48 hrs by sulforhodamine B assay; details: NCI-H522, 48 h, read-out: GI; how it was run: as §1
[5] = Growth inhibition of human OVCAR8 cells at 10 uM after 48 hrs by sulforhodamine B assay; details: OVCAR-8, 48 h, read-out: GI; how it was run: as §1
[6] = Growth inhibition of human OVCAR4 cells at 10 uM after 48 hrs by sulforhodamine B assay; details: OVCAR-4, 48 h, read-out: GI; how it was run: as §1
[7] = Growth inhibition of human SF268 cells at 10 uM after 48 hrs by sulforhodamine B assay; details: SF-268, 48 h, read-out: GI; how it was run: as §1
[8] = system: K562; assay: Growth inhibition of human K562 cells at 10 uM after 48 hrs by sulforhodamine B assay; details: K562, 48 h, read-out: GI; how it was run: as §1
[9] = system: MCF7; assay: Growth inhibition of human MCF7 cells at 10 uM after 48 hrs by sulforhodamine B assay; details: MCF7, 48 h, read-out: GI; how it was run: as §1
[10] = system: NCI-H226; assay: Growth inhibition of human NCI-H226 cells at 10 uM after 48 hrs by sulforhodamine B assay; details: NCI-H226, 48 h, read-out: GI; how it was run: as §1
[11] = Growth inhibition of human COLO205 cells at 10 uM after 48 hrs by sulforhodamine B assay; details: COLO 205, 48 h, read-out: GI; how it was run: as §1
[12] = Growth inhibition of human HOP92 cells at 10 uM after 48 hrs by sulforhodamine B assay; details: HOP-92, 48 h, read-out: GI; how it was run: as §1
[13] = system: MDA-MB-468; assay: Growth inhibition of human MDA-MB-468 cells at 10 uM after 48 hrs by sulforhodamine B assay; details: MDA-MB-468, 48 h, read-out: GI; how it was run: as §1
[14] = system: U-251; assay: Growth inhibition of human U251 cells at 10 uM after 48 hrs by sulforhodamine B assay; details: U-251, 48 h, read-out: GI; how it was run: as §2
[15] = Growth inhibition of human LOXIMVI cells at 10 uM after 48 hrs by sulforhodamine B assay; details: LOX IMVI, read-out: GI; how it was run: as §1
[16] = system: Malme-3M; assay: Growth inhibition of human MALME-3M cells at 10 uM after 48 hrs by sulforhodamine B assay; details: read-out: GI; how it was run: as §1
[17] = system: HT-29; assay: Growth inhibition of human HT-29 cells at 10 uM after 48 hrs by sulforhodamine B assay; details: HT-29, 48 h, read-out: GI; how it was run: as §1
[18] = system: NCI-H23; assay: Growth inhibition of human NCI-H23 cells at 10 uM after 48 hrs by sulforhodamine B assay; details: NCI-H23, 48 h, read-out: GI; how it was run: as §1
[19] = Growth inhibition of human SNB75 cells at 10 uM after 48 hrs by sulforhodamine B assay; details: SNB-75, 48 h, read-out: GI; how it was run: as §1
[20] = Growth inhibition of human HCT15 cells at 10 uM after 48 hrs by sulforhodamine B assay; details: HCT-15, 48 h, read-out: GI; how it was run: as §1
[21] = Growth inhibition of human IGROV1 cells at 10 uM after 48 hrs by sulforhodamine B assay; details: IGROV-1, 48 h, read-out: GI; how it was run: as §1
[22] = Growth inhibition of human OVCAR5 cells at 10 uM after 48 hrs by sulforhodamine B assay; details: OVCAR-5, 48 h, read-out: GI; how it was run: as §1
[23] = system: MDA-MB-231; assay: Growth inhibition of human MDA-MB-231 cells at 10 uM after 48 hrs by sulforhodamine B assay; details: MDA-MB-231, 48 h, read-out: GI; how it was run: as §1
[24] = Growth inhibition of human DU145 cells at 10 uM after 48 hrs by sulforhodamine B assay; details: DU-145, 48 h, read-out: GI; how it was run: as §1
[25] = Growth inhibition of human NCI-ADR-RES cells at 10 uM after 48 hrs by sulforhodamine B assay; details: read-out: GI; how it was run: as §1
[26] = system: T47D; assay: Growth inhibition of human T47D cells at 10 uM after 48 hrs by sulforhodamine B assay; details: read-out: GI; how it was run: as §2
[27] = system: 786-0; assay: Growth inhibition of human 786-0 cells at 10 uM after 48 hrs by sulforhodamine B assay; details: 786-0, 48 h, read-out: GI; how it was run: as §1
[28] = Growth inhibition of human OVCAR3 cells at 10 uM after 48 hrs by sulforhodamine B assay; details: OVCAR-3, 48 h, read-out: GI; how it was run: as §1
[29] = system: A498; assay: Growth inhibition of human A498 cells at 10 uM after 48 hrs by sulforhodamine B assay; details: A498, 48 h, read-out: GI; how it was run: as §1
[30] = Growth inhibition of human SF295 cells at 10 uM after 48 hrs by sulforhodamine B assay; details: SF-295, 48 h, read-out: GI; how it was run: as §1
[31] = system: SK-MEL-5; assay: Growth inhibition of human SK-MEL-5 cells at 10 uM after 48 hrs by sulforhodamine B assay; details: SK-MEL-5, 48 h, read-out: GI; how it was run: as §1
[32] = system: NCI-H460; assay: Growth inhibition of human NCI-H460 cells at 10 uM after 48 hrs by sulforhodamine B assay; details: NCI-H460, 48 h, read-out: GI; how it was run: as §1
[33] = Growth inhibition of human RPMI8226 cells at 10 uM after 48 hrs by sulforhodamine B assay; details: RPMI-8226, 48 h, read-out: GI; how it was run: as §1
[34] = Growth inhibition of human BT549 cells at 10 uM after 48 hrs by sulforhodamine B assay; details: BT-549, 48 h, read-out: GI; how it was run: as §1
[35] = system: ACHN; assay: Growth inhibition of human ACHN cells at 10 uM after 48 hrs by sulforhodamine B assay; details: read-out: GI; how it was run: as §1
[36] = Growth inhibition of human SNB19 cells at 10 uM after 48 hrs by sulforhodamine B assay; details: SNB-19, 48 h, read-out: GI; how it was run: as §1

| Compound | inhibition of growth at 10 µM [1] | inhibition of growth at 10 µM [2] | inhibition of growth at 10 µM [3] | inhibition of growth at 10 µM [4] | inhibition of growth at 10 µM [5] | inhibition of growth at 10 µM [6] | inhibition of growth at 10 µM [7] | inhibition of growth at 10 µM [8] | inhibition of growth at 10 µM [9] | inhibition of growth at 10 µM [10] | inhibition of growth at 10 µM [11] | inhibition of growth at 10 µM [12] | inhibition of growth at 10 µM [13] | inhibition of growth at 10 µM [14] | inhibition of growth at 10 µM [15] | inhibition of growth at 10 µM [16] | inhibition of growth at 10 µM [17] | inhibition of growth at 10 µM [18] | inhibition of growth at 10 µM [19] | inhibition of growth at 10 µM [20] | further results |
| --- | --- | --- | --- | --- | --- | --- | --- | --- | --- | --- | --- | --- | --- | --- | --- | --- | --- | --- | --- | --- | --- |
| COc1ccc(Cc2nnc(Nc3cccc(OC)c3)c3ccccc23)cc1 | < 30% | < 30% | 57% | 63% | < 30% | < 30% | < 30% | < 30% | < 30% | 37% | < 30% | 53% | < 30% | < 30% | < 30% | < 30% | < 30% | < 30% | 41% | < 30% | inhibition of growth at 10 µM [21]: 33%; inhibition of growth at 10 µM [22]: < 30%; inhibition of growth at 10 µM [23]: 37%; inhibition of growth at 10 µM [24]: < 30%; inhibition of growth at 10 µM [25]: 30%; inhibition of growth at 10 µM [26]: 30%; inhibition of growth at 10 µM [27]: < 30%; inhibition of growth at 10 µM [28]: < 30%; inhibition of growth at 10 µM [29]: < 30%; inhibition of growth at 10 µM [30]: < 30%; inhibition of growth at 10 µM [31]: < 30%; inhibition of growth at 10 µM [32]: < 30%; inhibition of growth at 10 µM [33]: 77%; inhibition of growth at 10 µM [34]: < 30%; inhibition of growth at 10 µM [35]: < 30%; inhibition of growth at 10 µM [36]: 30% |
| COc1ccc(Cc2nnc(Nc3ccc(OC)cc3)c3ccccc23)cc1 | < 30% | < 30% | 43% | < 30% | < 30% | < 30% | < 30% | < 30% | 38% | < 30% | < 30% | 55% | < 30% | < 30% | < 30% | < 30% | < 30% | < 30% | < 30% | < 30% | inhibition of growth at 10 µM [21]: < 30%; inhibition of growth at 10 µM [22]: < 30%; inhibition of growth at 10 µM [23]: 36%; inhibition of growth at 10 µM [24]: < 30%; inhibition of growth at 10 µM [25]: < 30%; inhibition of growth at 10 µM [26]: 46%; inhibition of growth at 10 µM [27]: < 30%; inhibition of growth at 10 µM [28]: < 30%; inhibition of growth at 10 µM [29]: 47%; inhibition of growth at 10 µM [30]: 30%; inhibition of growth at 10 µM [31]: < 30%; inhibition of growth at 10 µM [32]: < 30%; inhibition of growth at 10 µM [33]: < 30%; inhibition of growth at 10 µM [34]: < 30%; inhibition of growth at 10 µM [35]: < 30%; inhibition of growth at 10 µM [36]: < 30% |

— ChEMBL document CHEMBL3779892, “Increasing the binding affinity of VEGFR-2 inhibitors by extending their hydrophobic interaction with the active site: Design, synthesis and biological evaluation of 1-substituted-4-(4-methoxybenzyl)phthalazine derivatives” (Eur J Med Chem, 2016)
